ChEMBL document CHEMBL4346669, “Novel nannocystin A analogues as anticancer therapeutics: Synthesis, biological evaluations and structure-activity relationship studies” (Eur J Med Chem, 2019)
The source made the active and inactive calls.

What was measured:
[1] = tested on: HCT-116; assay: Antiproliferative activity against human HCT116 cells assessed as reduction in cell viability measured after 72 hrs by MTT assay; assay type: functional, cell-based
Method in brief: (§1)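 Cells seeded 5×10^3/well, cultured overnight, then exposed to 10, 1, 0.1, 0.01, 0.001 and 0.0001 µM (from 10 mM DMSO stocks diluted in medium; vehicle 1% DMSO PBS) for 72 h at 37 °C. Medium replaced with 0.5 mg/mL MTT for 4 h, formazan dissolved in DMSO, A570 read. IC50 as mean ± SD of three independent experiments.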

[2] = tested on: A549; assay: Antiproliferative activity against human A549 cells assessed as reduction in cell viability measured after 72 hrs by MTT assay; assay type: functional, cell-based; method in brief: as §1
[3] = tested on: A549; assay: Inhibition of elongation factor 1-alpha1 expression in human A549 cells at 100 nM after 24 hrs by Western blot analysis; assay type: functional
[4] = tested on: A549; assay: Induction of apoptosis in human A549 cells assessed as late apoptotic cells at 30 nM after 12 hrs by Annexin-V FITC/propidium iodide staining based flow cytometric analysis (reference value: 1.22%); assay type: functional
[5] = tested on: PC-3; assay: Antiproliferative activity against human PC3 cells incubated for 72 hrs by 14C-thymidine incorporation assay; assay type: functional, cell-based; conditions: PC-3, 72 h
[6] = tested on: A549; assay: Induction of apoptosis in human A549 cells assessed as necrotic cells at 30 nM after 12 hrs by Annexin-V FITC/propidium iodide staining based flow cytometric analysis (reference value: 1.28%); assay type: functional
[7] = tested on: SH-SY5Y; assay: Antiproliferative activity against human SH-SY5Y cells assessed as reduction in cell viability measured after 72 hrs by MTT assay; assay type: functional, cell-based
Method in brief: (§2)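 Cells seeded at 5×10^3 per well and cultured overnight, then exposed for 72 h at 37 °C to six concentrations from 10 µM down to 0.0001 µM (from 10 mM DMSO stock diluted in medium; vehicle 1% DMSO in PBS). MTT at 0.5 mg/mL was added for 4 h, formazan dissolved in DMSO, and A570 read. IC50 given as mean ± SD of three independent experiments.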

[8] = tested on: A549; assay: Cell cycle arrest in human A549 cells assessed as accumulation at G1 phase at 30 nM after 24 hrs by propidium iodide/RNase A staining-based flow cytometric analysis (reference value: 57.41%); assay type: functional
[9] = tested on: A549; assay: Cell cycle arrest in human A549 cells assessed as accumulation at S phase at 30 nM after 24 hrs by propidium iodide/RNase A staining-based flow cytometric analysis (reference value: 12.57%); assay type: functional
[10] = tested on: HL-60; assay: Antiproliferative activity against human HL60 cells incubated for 96 hrs by cell-titer-Glo luminescent assay; assay type: functional, cell-based; conditions: HL-60, 96 h
[11] = tested on: A549; assay: Induction of apoptosis in human A549 cells assessed as viable cells at 30 nM after 12 hrs by Annexin-V FITC/propidium iodide staining based flow cytometric analysis (reference value: 97.18%); assay type: functional; conditions: A549, 12 h, read-out: Activity
[12] = tested on: A549; assay: Inhibition of colony formation in human A549 cells at 10 nM incubated for 3 days followed by further incubation in drug-free medium and measured after 15 days by crystal violet staining-based inverted microscopic analysis; assay type: functional, cell-based
Method in brief: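 A549 cells were plated at 500 per well in 2 mL medium for 24 h, then treated for 3 days, with drug-free medium replaced every 3 days afterwards. At day 15 after plating, colonies were fixed in 95% ethanol for 15 min, stained with 0.1% crystal violet, and counted; a colony was defined as more than 100 cells. Mean ± SD of three independent experiments.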

[13] = tested on: A549; assay: Induction of apoptosis in human A549 cells assessed as early apoptotic cells at 30 nM after 12 hrs by Annexin-V FITC/propidium iodide staining based flow cytometric analysis (reference value: 0.32%); assay type: functional
[14] = tested on: MDA-MB-231; assay: Antiproliferative activity against human MDA-MB-231 cells assessed as reduction in cell viability measured after 72 hrs by MTT assay; assay type: functional, cell-based; conditions: MDA-MB-231, 72 h; method in brief: as §2
[15] = tested on: MCF7; assay: Antiproliferative activity against human MCF7 cells assessed as reduction in cell viability measured after 72 hrs by MTT assay; assay type: functional, cell-based; conditions: MCF7, 72 h; method in brief: as §2
[16] = tested on: A-375; assay: Antiproliferative activity against human A375 cells assessed as reduction in cell viability measured after 72 hrs by MTT assay; assay type: functional, cell-based; conditions: A-375, 72 h; method in brief: as §2
[17] = tested on: A549; assay: Cell cycle arrest in human A549 cells assessed as accumulation at G2 phase at 30 nM after 24 hrs by propidium iodide/RNase A staining-based flow cytometric analysis (reference value: 30.02%); assay type: functional
[18] = Homo sapiens, HCT-116, 72 h, read-out: IC50
[19] = Homo sapiens, A549, 72 h, read-out: IC50

Q: What does the source list for `CO[C@@H]1C/C=C(\C)C(=O)N(C)[C@@H](C(C)C)C(=O)N[C@H](Cc2cc(Cl)c(O)c(Cl)c2)C(=O)N[C@@H](C(C)C)C(=O)O[C@H](c2ccccc2)[C@H](C)/C=C/C=C/1C`?
A: IC50 [1, 18]: 42.1 nM; IC50 [2, 19]: 21.6 nM

Q: How did the IC50 [1, 18] turn out when `COc1cccc2c1C(=O)c1c(O)c3c(c(O)c1C2=O)C[C@@](O)(C(=O)CO)C[C@@H]3O[C@H]1C[C@H](N)[C@H](O)[C@H](C)O1` [DOXORUBICIN] was run?
A: 366 nM

Q: And the IC50 [2, 19]?
A: 459 nM

Q: For `CO[C@@H]1C[C@@H]2O[C@@]2(C)C(=O)N(C)[C@@H](C(C)C)C(=O)N[C@H](Cc2cc(Cl)c(O)c(Cl)c2)C(=O)N[C@@H](C(C)(C)O)C(=O)O[C@H](c2ccccc2)[C@H](C)/C=C/C=C/1C`, which IC50 [1, 18] is on record?
A: 6.7 nM

Q: What about the IC50 [2, 19] of the same molecule?
A: 3.5 nM

Q: And the inhibition at 0.1 µM ([3]; A549, 24 h)?
A: 100%

Q: With `CO[C@@H]1C/C=C(\C)C(=O)N(C)[C@@H](C(C)C)C(=O)N[C@H](Cc2cc(Cl)c(O)c(Cl)c2)C(=O)N[C@@H](CC(C)C)C(=O)O[C@H](c2ccccc2)[C@H](C)/C=C/C=C/1C` as the molecule, how does the IC50 [1, 18] read?
A: > 100 nM

Q: What about the IC50 [2, 19] of the same molecule?
A: > 100 nM

Q: With `CC[C@H](C)[C@H]1C(=O)N[C@H](Cc2ccc(O)c(OC)c2)C(=O)N[C@@H](C(C)(C)O)C(=O)O[C@H](c2ccccc2)[C@H](C)/C=C/C=C(\C)[C@H](OC)C[C@@H]2O[C@@]2(C)C(=O)N1C` as the molecule, how does the IC50 [1, 18] read?
A: 25.2 nM

Q: And the IC50 [2, 19]?
A: 3.7 nM

Q: `CC[C@H](C)[C@H]1C(=O)N[C@H](Cc2cc(Cl)c(O)c(Cl)c2)C(=O)N[C@@H](C(C)(C)O)C(=O)O[C@H](c2ccccc2)C/C=C/C=C(\C)[C@H](OC)C[C@@H]2O[C@@]2(C)C(=O)N1C` was tested. Which IC50 [1, 18] did it give?
A: 78.2 nM

Q: And the IC50 [2, 19]?
A: 90.3 nM

Q: Which results are given for `CC/C1=C\C=C\[C@@H](C)[C@@H](c2ccccc2)OC(=O)[C@H](C(C)C)NC(=O)[C@@H](Cc2cc(Cl)c(O)c(Cl)c2)NC(=O)[C@H](C(C)C)N(C)C(=O)/C(C)=C/C[C@H]1OC`?
A: IC50 [1, 18]: 60.3 nM; IC50 [2, 19]: 13.1 nM

Q: For `CO[C@@H]1C/C=C(\C)C(=O)N(C)[C@@H](C(C)C)C(=O)N[C@H](Cc2ccccc2)C(=O)N[C@@H](C(C)C)C(=O)O[C@H](c2ccccc2)[C@H](C)/C=C/C=C/1C`, which IC50 [1, 18] is on record?
A: > 100 nM

Q: And the IC50 [2, 19]?
A: > 100 nM

Q: How did the IC50 [1, 18] turn out when `CC[C@H](C)[C@H]1C(=O)N[C@H](Cc2cc(Cl)c(O)c(Cl)c2)C(=O)N[C@@H](C(C)C)C(=O)O[C@H](c2ccccc2)[C@H](C)/C=C/C=C(\C)[C@H](OC)C[C@@H]2O[C@@]2(C)C(=O)N1C` was run?
A: 10.5 nM

Q: And the IC50 [2, 19]?
A: 3.2 nM

Q: What does the source list for `CC[C@H](C)[C@H]1C(=O)N[C@H](Cc2cc(Cl)c(O)c(Cl)c2)C(=O)N[C@@H](C(C)(C)O)C(=O)O[C@H](c2ccccc2)[C@H](C)/C=C/C=C(\C)[C@H](OC)C/C=C/C(=O)N1C`?
A: IC50 [1, 18]: 124 nM; IC50 [2, 19]: 40.5 nM

Q: What does the source list for `CO[C@@H]1C[C@@H]2O[C@@]2(C)C(=O)N[C@@H](C(C)C)C(=O)N[C@H](Cc2cc(Cl)c(O)c(Cl)c2)C(=O)N[C@@H](C(C)(C)O)C(=O)O[C@H](c2ccccc2)[C@H](C)/C=C/C=C/1C`?
A: IC50 ([1]; hct-116): Not Active; IC50 ([2]; a549): Not Active; inhibition [3]: inactive

Q: Which results are given for `CC[C@H](C)[C@H]1C(=O)N[C@H](Cc2ccccc2)C(=O)N[C@@H](C(C)(C)O)C(=O)O[C@H](c2ccccc2)[C@H](C)/C=C/C=C(\C)[C@H](OC)C[C@@H]2O[C@@]2(C)C(=O)N1C`?
A: IC50 [1, 18]: 20.9 nM; IC50 [2, 19]: 14.3 nM

Q: With `CC[C@H](C)[C@@H]1NC(=O)[C@]2(C)O[C@H]2C[C@@H](OC)/C(C)=C/C=C/[C@@H](C)[C@@H](c2ccccc2)OC(=O)[C@H](C(C)(C)O)NC(=O)[C@@H](Cc2cc(Cl)c(O)c(Cl)c2)NC1=O` as the molecule, how does the IC50 [1, 18] read?
A: > 1000 nM

Q: And the IC50 [2, 19]?
A: 557 nM

Q: Which results are given for `CO[C@@H]1C/C=C(\C)C(=O)N(C)[C@@H](C(C)C)C(=O)N[C@H](Cc2ccc(O)cc2)C(=O)N[C@@H](C(C)C)C(=O)O[C@H](c2ccccc2)[C@H](C)/C=C/C=C/1C`?
A: IC50 [1, 18]: 59.7 nM; IC50 [2, 19]: 35.9 nM

Q: `CC[C@H](C)[C@H]1C(=O)N[C@H](Cc2cc(Cl)c(O)c(Cl)c2)C(=O)N[C@@H](C(C)(C)O)C(=O)O[C@H](c2ccccc2)[C@H](C)/C=C/C=C(\C)[C@H](OC)C/C=C(\C)C(=O)N1C` was tested. Which IC50 [1, 18] did it give?
A: 16.7 nM

Q: And the IC50 [2, 19]?
A: 10.1 nM

Q: How did the Activity [4] turn out when `CC[C@H](C)[C@H]1C(=O)N[C@H](Cc2cc(Cl)c(O)c(Cl)c2)C(=O)N[C@@H](C(C)(C)O)C(=O)O[C@H](c2ccccc2)[C@H](C)/C=C/C=C(\C)[C@H](OC)C[C@@H]2O[C@@]2(C)C(=O)N1C` was run?
A: 22.88%

Q: What about the IC50 [5] of the same molecule?
A: 1 nM

Q: What about the Activity [6] of the same molecule?
A: 11.44%

Q: What about the IC50 [7] of the same molecule?
A: 2.1 nM

Q: What about the Activity [8] of the same molecule?
A: 43.21%

Q: And the Activity [9]?
A: 7.38%

Q: What about the IC50 [10] of the same molecule?
A: 12 nM

Q: And the viability at 0.03 µM [11]?
A: 61.6%

Q: And the inhibition [12]?
A: Active

Q: And the Activity [13]?
A: 4.11%

Q: And the IC50 [1, 18]?
A: 17 nM

Q: What about the IC50 [2, 19] of the same molecule?
A: 13.1 nM

Q: What about the IC50 [14] of the same molecule?
A: 7.5 nM

Q: What about the IC50 [15] of the same molecule?
A: 8.7 nM

Q: What about the IC50 [16] of the same molecule?
A: 2.4 nM

Q: And the Activity [17]?
A: 49.41%

Q: Which results are given for `CO[C@@H]1C/C=C(\C)C(=O)N(C)[C@@H](C(C)C)C(=O)N[C@H](Cc2ccccc2)C(=O)N[C@@H](C(C)C)C(=O)O[C@H](c2ccccc2)C/C=C/C=C/1C`?
A: IC50 [1, 18]: > 100 nM; IC50 [2, 19]: > 100 nM
